Most compounds without a hit are left out; they make up all but 3% or so of the library.
V-ATPase pHluor: alters yeast V-ATPase proton transport | S. cerevisiae, pHLuorin cytosolic pH fluorescence | hit rate 0.37% among 350,000 | response, % at 10 µM; in the data active = response mostly above about 7.3%, no sharp cut-off; inactive = mostly below about 5.4%; note: actives read high
HIF activator: HIF pathway transcriptional activation | U2OS HRE-luciferase reporter, luminescence; normalized: DMSO 0%, desferrioxamine 100% | activation, % at 7.5 µM (by protocol) | hit rate 0.32% among 300,000;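 active = mean activation of at least 10% of the iron chelator positive control signal, with at least half of replicates also reaching 10%; inconclusive = mean and replicate majority disagree about reaching 10%; inactive = mean and most replicates under 10%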
AI-2 QS modul: Vibrio harveyi AI-2 quorum sensing modulation; activity change, % at 7.5 µM; Vibrio harveyi JMH597 AI-2 luminescence/OD600 ratio, 9 h; stronger effect = lower value; strain lacks LuxN and CqsS sensors; 0 = neutral-control median; hit rate 0.4% among 300,000; in the data active = activity change below about -75%, passing the limit was not always enough; inconclusive = no clear call, values can overlap the other calls;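 note: luminescence divided by OD600 gain over 9 h not by final OD600 alone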
T cruzi repl: T. cruzi replication inhibition. T. cruzi beta-gal in NIH3T3, luminescence, 90 h. inhibition, % (concentration not given with the values). hit rate 1.4% among 300,000;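 active = mean inhibition across valid replicates above about 55%, limit read from the data; inconclusive = mean below that limit but half or more replicates reach it; inactive = mean below it, under half of replicates reach it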;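 note: signal also drops with host cell toxicity which is not excluded here; higher percent means less beta-gal luminescence so fewer parasites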
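Test system: β-gal T. cruzi (Tulahuen C4) inside NIH/3T3 cells / Quantity: 5,000 cells/well / Measured by: luminescence from GalScreen with 0.05% NP40, read after 60 min / Medium: DMEM plus 2% FBS / Measure: parasite load inhibition, % / Reagent: Tulahuen C4 trypomastigotes, 5000/well / Schedule: co-culture of at least 90 h after 3 h attachment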
Yeast superoxide: yeast age-related superoxide inhibition as caloric restriction mimetic; S. cerevisiae aged cells, superoxide DHE fluorescence; stronger effect = lower value; superoxide response (% of plate mean), % at 10 µM; hit rate 0.18% among 330,000; AID 2690;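 active = superoxide response under a set limit, about three screen SD below normal, cut at about 65% in these data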;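 note: yeast aged for seven days with compound at 30 °C before DHE staining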
NRP1-CendR mod: alters CendR peptide binding to human NRP-1 | AID 602438 | FAM-RPARPAR peptide binding to NRP-1, fluorescence polarization | hit rate 0.85% among 360,000 | O14786 | inhibition, % at 25 µM;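 active = inhibition or corrected inhibition above about 18%, plus a signal ratio from 0.5 to 1.5, limit read from the data, passing the limit was not always enough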
Target sequence (O14786 whole entry, looked up): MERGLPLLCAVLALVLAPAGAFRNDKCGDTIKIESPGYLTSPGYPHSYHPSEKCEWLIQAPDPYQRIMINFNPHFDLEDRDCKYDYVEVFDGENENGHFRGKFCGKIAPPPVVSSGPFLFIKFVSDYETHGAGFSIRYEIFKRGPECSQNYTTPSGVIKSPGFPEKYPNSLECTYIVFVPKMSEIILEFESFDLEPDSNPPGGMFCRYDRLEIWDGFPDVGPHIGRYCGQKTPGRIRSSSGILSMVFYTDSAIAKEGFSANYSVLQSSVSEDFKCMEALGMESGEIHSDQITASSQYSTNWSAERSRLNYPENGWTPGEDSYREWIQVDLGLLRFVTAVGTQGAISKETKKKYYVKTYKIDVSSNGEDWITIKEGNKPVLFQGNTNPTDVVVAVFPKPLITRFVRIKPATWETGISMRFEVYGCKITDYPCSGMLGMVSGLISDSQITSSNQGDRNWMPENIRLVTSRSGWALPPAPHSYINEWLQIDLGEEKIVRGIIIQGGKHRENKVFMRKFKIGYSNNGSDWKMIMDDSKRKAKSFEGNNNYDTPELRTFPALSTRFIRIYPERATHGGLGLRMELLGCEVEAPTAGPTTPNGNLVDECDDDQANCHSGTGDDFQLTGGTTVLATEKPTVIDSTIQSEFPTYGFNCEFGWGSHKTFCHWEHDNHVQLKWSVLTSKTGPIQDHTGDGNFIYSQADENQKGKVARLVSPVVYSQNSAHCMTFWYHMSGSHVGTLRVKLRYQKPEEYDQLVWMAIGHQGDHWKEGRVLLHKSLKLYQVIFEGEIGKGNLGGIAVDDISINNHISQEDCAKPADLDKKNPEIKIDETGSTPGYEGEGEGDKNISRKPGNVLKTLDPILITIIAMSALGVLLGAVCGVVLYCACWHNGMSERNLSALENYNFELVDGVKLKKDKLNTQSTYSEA
Hits are given with their value; 0 = inactive; ? = inconclusive; - = no result shown.

SMILES | V-ATPase pHluor | HIF activator | AI-2 QS modul | T cruzi repl | Yeast superoxide | NRP1-CendR mod
CCCCC/C=C\C/C=C\C/C=C\C/C=C\CCCC(=O)O | - | - | - | - | 0 | -
Cn1nnnc1N=N/C(=N/Nc1ccccc1)c1ccccc1 | 0 | 182 | 0 | 0 | 0 | 0
CC(OC(=O)c1ccco1)C(=O)Nc1nc(-c2ccccc2)cs1 (centres undefined) | 0 | - | - | - | 0 | 30
Cc1ccc(Cn2c(SCC(=O)Nc3cc(C)on3)nc3ccccc3c2=O)cc1 | 0 | 0 | 0 | 0 | 0 | 27.6
Cc1[nH]c2ccc(F)cc2c1CCN(Cc1cccnc1)C(=S)Nc1cccc(F)c1 | 0 | 0 | 0 | 64.7 | 0 | 0
COc1ccc(C(=O)NC2=Nc3ccccc3N=C(C)C2c2ccccc2)cc1 (centres undefined) | 0 | 24.9 | 0 | 0 | 0 | 0
CNC(=O)Nc1ccccc1F | 0 | 0 | 0 | 0 | 0 | 0
C/C(=N\OC(=O)NC1CCCCC1)c1sc(-c2ccccc2)nc1C | 0 | 0 | 0 | 58 | 0 | 0
CNC(=O)C1CC(=O)N(c2ccc(OCC(=O)N3CCCC3)cc2)C1 (centres undefined) | 0 | 29 | 0 | 0 | 0 | 0
O=C(COC(=O)CNC(=O)c1ccc(Cl)cc1)NC1CCCCCC1 | 0 | - | - | - | 0 | 0
CC(OC(=O)C1=COCCO1)C(=O)Nc1cc(S(=O)(=O)N2CCCCC2)ccc1Cl (centres undefined) | 0 | 0 | 0 | 0 | 0 | 23
CN1CCN(Cc2ccc(Sc3ccc(Cl)cc3)c([N+](=O)[O-])c2)CC1 | 0 | 0 | 0 | 66 | 0 | 0
COC(=O)c1ccc(OC)c(CN2CCCN(Cc3ccc(F)cc3)S2(=O)=O)c1 | 0 | 0 | 0 | 57 | 0 | 0
CC1(C(=O)Nc2cccc(C(F)(F)F)c2)Cc2c(-c3cccc(C(N)=O)c3)ccnc2O1 (centres undefined) | - | - | - | - | - | 0
Cc1ccc(SCCNC(=S)Nc2ccc(C)cc2C)cc1 | 0 | 0 | 0 | 58 | 0 | 0
CCCCOC(=O)C(C)Oc1ccc(=O)n(-c2ccccc2)n1 (centres undefined) | 0 | 0 | 0 | 0 | 0 | 0
COc1cc2[nH]c(C(=O)N3CCN(c4ccccc4F)CC3)cc2c(OC)c1OC | 0 | 0 | 0 | 0 | 0 | 0
COc1ccc2[nH]c(C(=O)O)c(NS(=O)(=O)c3ccc(Cl)s3)c2c1 | 0 | 0 | 0 | 0 | 0 | 0
Cc1ccc(CN2CCN(/N=C/c3cc([N+](=O)[O-])ccc3Cl)CC2)cc1 | 0 | 0 | 0 | 0 | 0 | 0
O=C(Cn1cccc1C(=O)c1ccccc1)NCCC1=CCCCC1 | 0 | 0 | 0 | 0 | 0 | 23
Cc1cc(N/N=C/c2ccc(O)cc2O)nc(-c2ccccc2O)n1 | 0 | 21 | ? | 60 | 0 | 0
NC(=O)C1CCN(c2nc(-c3ccccc3C(F)(F)F)cs2)CC1 | 0 | - | - | - | 0 | 30
Cc1cccc(/C=N/NC(=O)c2cccc(Cl)c2)n1 | 0 | 0 | 0 | 0 | 0 | 0
Cc1cccc(/C=C2\Sc3ccc(C(=O)NCC4CCCO4)cc3N(C)C2=O)c1 (centres undefined) | 0 | 0 | 0 | 0 | 0 | 0
NC(=O)C1CC(=O)N(c2ccc(OCC(=O)N3CCCC3)cc2)C1 (centres undefined) | 0 | - | - | - | - | 28
SMILES | V-ATPase pHluor | HIF activator | AI-2 QS modul | T cruzi repl | Yeast superoxide | NRP1-CendR mod
O=C1c2cccc3cccc(c23)C(=O)N1CCN1CCN(CC(O)COc2ccccc2)CC1 (centres undefined) | 0 | 0 | 0 | 0 | 0 | 0
CCOC(=O)CSc1nnc2c3ccccc3n(C)c2n1 | 0 | 0 | 0 | 0 | 0 | 26
CC(C)c1ccc(C2C3=C(CC(C)(C)CC3=O)NC3=C2C(=O)c2ccccc23)cc1 (centres undefined) | 0 | 0 | 0 | 58 | 0 | 0
Cc1ccc(Sc2ccc(CN3CCCC3)cc2[N+](=O)[O-])cc1 | 0 | 0 | 0 | 88 | 0 | 0
O=C(CN1CCCCCC1)Nc1cccc([N+](=O)[O-])c1 | 0 | 0 | 0 | 0 | 0 | 0
CN1/C(=C\C(=S)NC(=O)c2ccccc2Cl)C(C)(C)c2ccccc21 | 0 | 0 | 0 | 0 | 0 | 0
O=C(c1cc([N+](=O)[O-])cc([N+](=O)[O-])c1)N1CCN(Cc2ccc3c(c2)OCO3)CC1 | 0 | 0 | 0 | 66.0 | 0 | 0
O=c1c2ccccc2nc(COc2ccccc2)n1/N=C/c1ccc(O)cc1O | 0 | 61 | 0 | 57 | 0 | 0
COc1ccc(S(=O)(=O)NCC(=O)Nc2ccc(F)cc2)cc1 | 0 | - | - | - | 0 | 0
Cc1nn(C(C)C(=O)N2CCCC2)c(=O)c2nn(-c3ccccc3)c(C)c12 (centres undefined) | 0 | 0 | 0 | 56 | 0 | 0
COc1ccc(NC(=O)CCC(=O)N(Cc2ccc(OC)c(OC)c2)c2nccs2)cc1 | 0 | 170 | 0 | 0 | 0 | 0
O=[N+]([O-])c1c(NCCCO)cc(Sc2ccc(Cl)cc2)c2nonc12 | 0 | 0 | 0 | 0 | 0 | 0
COc1ccccc1CC(=O)Nc1cccc(C(=O)Nc2nccs2)c1 | 0 | 0 | 0 | 0 | 0 | 0
Cn1c(=O)c2[nH]c(CCNC(=O)c3ccccc3)nc2n(C)c1=O | 0 | - | - | - | - | 18
CCn1cc(CN2CCCC(C(=O)c3ccc(-c4ccccc4)cc3)C2)cn1 (centres undefined) | 0 | 0 | 0 | 65.0 | 0 | 0
O=C(N/N=C/c1ccccc1)c1ccco1 | 0 | 0 | 0 | 0 | 0 | 0
CC1(C)CC(=O)c2cc(NC(=O)c3ccccc3)c(=O)oc2C1 | 0 | 0 | 0 | 0 | 0 | 0
COc1ccc2cc(C(=O)/C=C/c3cc(OC)c(OC)c(OC)c3)ccc2c1 | 0 | 0 | 0 | 0 | 0 | 27
CC1(C)OC(=O)C=C[C@]2(C)[C@H]3CC[C@@]4(C)[C@H](C(=O)O)OC(=O)[C@H]5O[C@]54[C@]3(C)C(=O)C[C@@H]12 | 0 | - | - | - | 0 | 22.2
Cc1ccc2nc(N(CCN(C)C)C(=O)c3ccc4ccccc4c3)sc2c1 | 0 | 0 | 0 | 0 | 0 | 0
CCOC(=O)C1(CCCc2ccccc2)CCN(C(=O)CN2CCOC2=O)CC1 | 0 | 0 | 0 | 0 | 0 | 0
CC1CN(c2nc3ccccn3c(=O)c2/C=C(\C#N)C(=O)N2CCOCC2)CC(C)O1 (centres undefined) | 0 | 18 | 0 | 0 | 0 | 0
COc1ccc(/C=N/Nc2cc(C)nc3ccc(OC)cc23)c(OC)c1 | 0 | 0 | 0 | 58 | 0 | 0
COc1ccccc1CN1CCCC(CNC(=O)c2cccc3ccccc23)C1 (centres undefined) | 0 | 0 | 0 | 60.7 | 0 | 0
Cc1cc(N/N=C/c2ccc(O)cc2O)nc(-n2nc(C)cc2C)n1 | 0 | 0 | 0 | 60 | 0 | 0
Cc1ccc(-n2nnnc2SCC(=O)NCC2(N3CCCCC3)CCCCC2)c(C)c1 | 0 | - | - | - | 0 | 0
C/C(=N\NC(=O)c1cc(-c2ccccc2C)nc2ccccc12)c1cccnc1 | 0 | 0 | 0 | 0 | 0 | 0
CC(C)Oc1ccc(/C=N/NC(=O)c2nnn(-c3nonc3N)c2CN(C)c2ccccc2)cc1 | 0 | 0 | 0 | 0 | 0 | 0
CC(C)Oc1cccc(C(=O)C2CCCN(Cc3cnn(C(C)C)c3)C2)c1 (centres undefined) | 0 | 0 | 0 | 78.3 | 0 | 0
CN(C)CCNC(=O)c1cc(Sc2ccc(F)cc2)nc2ccccc12 | - | 0 | 0 | 65 | 0 | -

Bioassay records as filed in PubChem BioAssay.
